Source: PMC8343189 (Acta Pharmaceutica Sinica. B, 2020)

Columns and labels:
[1] = target: T1, ANO1 (Homo sapiens, UniProt Q5XXA6, DEL476-501); experiment: YFP fluorescence quenching assay in ANO1-overexpressing FRT cell line; format: cell-based
T1 sequence (Q5XXA6 with tags, fused parts or gaps isoform Q5XXA6-5 DEL539-564): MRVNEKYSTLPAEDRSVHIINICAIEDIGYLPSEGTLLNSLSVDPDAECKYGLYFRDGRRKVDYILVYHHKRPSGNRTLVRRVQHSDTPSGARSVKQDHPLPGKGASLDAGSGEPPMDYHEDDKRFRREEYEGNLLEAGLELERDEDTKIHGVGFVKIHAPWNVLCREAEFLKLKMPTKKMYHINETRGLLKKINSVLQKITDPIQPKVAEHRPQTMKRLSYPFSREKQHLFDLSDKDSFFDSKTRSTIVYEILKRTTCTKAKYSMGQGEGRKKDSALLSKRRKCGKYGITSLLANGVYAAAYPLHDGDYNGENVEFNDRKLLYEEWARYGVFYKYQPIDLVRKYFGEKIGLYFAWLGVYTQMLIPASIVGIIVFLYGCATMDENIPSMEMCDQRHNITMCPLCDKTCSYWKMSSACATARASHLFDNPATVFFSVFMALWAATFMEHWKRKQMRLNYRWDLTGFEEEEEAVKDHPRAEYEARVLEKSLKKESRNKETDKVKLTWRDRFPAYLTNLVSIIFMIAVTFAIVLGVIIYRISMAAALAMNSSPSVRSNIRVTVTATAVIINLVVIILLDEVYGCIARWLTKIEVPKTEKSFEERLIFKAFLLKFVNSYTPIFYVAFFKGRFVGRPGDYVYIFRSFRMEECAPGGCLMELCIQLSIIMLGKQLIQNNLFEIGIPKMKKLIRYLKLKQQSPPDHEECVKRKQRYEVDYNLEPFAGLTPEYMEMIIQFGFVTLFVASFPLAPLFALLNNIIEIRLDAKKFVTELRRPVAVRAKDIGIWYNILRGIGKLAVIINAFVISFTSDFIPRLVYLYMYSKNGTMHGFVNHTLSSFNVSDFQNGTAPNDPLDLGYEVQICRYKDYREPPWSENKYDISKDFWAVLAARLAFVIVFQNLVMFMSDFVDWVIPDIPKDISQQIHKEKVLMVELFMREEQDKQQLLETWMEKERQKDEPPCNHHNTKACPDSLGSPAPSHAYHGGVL

[2] = test system: SD rats; experiment: Chronic constriction injury model; format: in vivo; details: rat CCI, Electronic Von Frey, vehicle 11.5
[3] = test system: SD rats; experiment: Formalin test on rat; format: in vivo; details: for number of foot lifts, phase 2: phase 2, vehicle 121 foot lifts
Method in brief: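 30 min later, 50 μL 5% formalin injected into the left paw; controls received saline. Foot lifts counted over phase 1 (0–10 min) and phase 2 (10–60 min). Mean ± SD; ANOVA vs vehicle.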

[4] = test system: CHO cells; experiment: SRB proliferative cytotoxicity in CHO cells; format: cell-based, Chinese Hamster; details: 72 h
Method in brief: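 CHO cells in DMEM with 10% FBS, seeded overnight, then exposed to test compound or DMSO vehicle for 72 h. Cells fixed with 10% TCA for 1 h at 4 °C and stained with 0.4% SRB in 1% acetic acid for 15 min in the dark. Washed with acetic acid, dye dissolved in 10 mmol/L Tris-base, absorbance read at 540 nm. n = 3, mean ± SEM, t-test vs DMSO control.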

[5] = Stability under different pH conditions; format: physicochemical; details: 37 °C, 100 μmol/L, mean ± SD, n = 3
Method in brief: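 Test compound diluted to 100 μmol/L in phosphate buffers at pH 1.0, 4.0, 6.8, 7.4 and 9.0 and held in a 37 °C water bath. HPLC−UV peak area measured at 0, 2 and 5 h; residual expressed relative to the 0 h peak area.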

[6] = test system: intracellular Ca^2+ concentration; experiment: Intracellular Ca^2+ fluorescence; format: cell-based; details: 30 μmol/L compound, 200 μmol/L ATP, Cal520, control 2.3 folds

Row | Structure (SMILES) | IC50 [1] | also measured
1 | O=C(Nc1sc2c(c1C(=O)O)-c1ccccc1C2)c1cccs1 [Compound 49, 2-(Thiophene-2-carboxamido)-8H-indeno [2,1-b] thiophene-3-carboxylic acid] | 11.3 µM | –
2 | O=C(Nc1scc(-c2ccc(Cl)cc2)c1C(=O)O)c1cccs1 [Compound 45, 4-(4-Chlorophenyl)-2-(thiophene-2-carboxamido) thiophene-3-carboxylic acid] | 1.74 µM | –
3 | COc1ccc2c(c1)Cc1sc(NC(=O)c3ccc(C(C)(C)C)cc3)c(C(=O)O)c1-2 [Compound 48, 2-(4-(tert-Butyl)benzamido)-6-methoxy-8H-indeno [2,1-b] thiophene-3-carboxylic acid] | 28.9 µM | –
4 | CC(C)(C)c1ccc(C(=O)Nc2scc(-c3ccc(-c4ccccc4)cc3)c2C(=O)O)cc1 [Compound 37, 4-([1,1′-Biphenyl]-4-yl)-2-(4-(tert-butyl)benzamido) thiophene-3-carboxylic acid] | 2.3 µM | –
5 | CCOC(=O)Nc1ccc(NCc2ccc(F)cc2)nc1N [Flupirtine] | – | PTI, pain threshold rate change (%) of 1 h compared to 0 h ([2]; 100 mg/kg i.g.): 36.2%; number of foot lifts, phase 2 ([3]; 200 mg/kg i.g.): 74 foot lifts
6 | CC(C)(C)c1ccc(C(=O)Nc2scc(-c3ccc4ccccc4c3)c2C(=O)O)cc1 [Compound 39, 2-(4-(tert-Butyl)benzamido)-4-(naphthalen-2-yl) thiophene-3-carboxylic acid] | 1.29 µM | –
7 | CC(C)(C)c1ccc(C(=O)Nc2scc(-c3ccc(Cl)cc3Cl)c2C(=O)O)cc1 [Compound 38, 2-(4-(tert-Butyl)benzamido)-4-(2,4-dichlorophenyl) thiophene-3-carboxylic acid] | > 100 µM | –
8 | O=C(O)c1c(NC(=O)c2cccc3ccccc23)sc2c1-c1ccccc1C2 [Compound 51, 2-(1-Naphthamido)-8H-indeno [2,1-b] thiophene-3-carboxylic acid] | 2.21 µM | –
9 | CC(C)(C)c1ccc(C(=O)Nc2sc3c(c2C(=O)O)-c2ccccc2C3(C)C)cc1 [Compound 52, 2-(4-(tert-Butyl)benzamido)-8,8-dimethyl-8H-indeno [2,1-b] thiophene-3-carboxylic acid] | 3.33 µM | –
10 | O=C(Nc1scc(-c2ccc(Cl)cc2)c1C(=O)O)c1ccc2ccccc2c1 [Compound 43, 2-(2-Naphthamido)-4-(4-chlorophenyl) thiophene-3-carboxylic acid] | 2.45 µM | –
11 | O=C(Nc1sc2c(c1C(=O)O)-c1ccccc1C2)c1ccc2ccccc2c1 [Compound 50, 2-(2-Naphthamido)-8H-indeno [2,1-b] thiophene-3-carboxylic acid] | 1.91 µM | –
12 | COc1ccc(C(=O)Nc2scc(-c3ccc(C(C)(C)C)cc3)c2C(=O)O)cc1 [Compound 41, 4-(4-(tert-Butyl)phenyl)-2-(4-methoxybenzamido) thiophene-3-carboxylic acid] | 2.28 µM | –
13 | CC(C)(C)c1ccc(C(=O)Nc2scc(-c3ccc(Cl)cc3)c2C(=O)O)cc1 [Compound 34, 2-(4-(tert-Butyl)benzamido)-4-(4-chlorophenyl) thiophene-3-carboxylic acid] | 1.34 µM | –
14 | COc1ccc(-c2csc(NC(=O)c3cccs3)c2C(=O)O)cc1 [Compound 40, 4-(4-Methoxyphenyl)-2-(thiophene-2-carboxamido) thiophene-3-carboxylic acid] | 25.5 µM | –
15 | CC(C)(C)c1ccc(C(=O)Nc2sc3c(c2C(=O)O)-c2ccccc2CC3)cc1 [Compound 53, 2-(4-(tert-Butyl)benzamido)-4,5-dihydronaphtho [2,1-b] thiophene-1-carboxylic acid] | 5.15 µM | –
16 | CC(C)(C)c1ccc(C(=O)Nc2sc3c(c2C(=O)O)-c2ccccc2C3)cc1 [Compound 47, 2-(4-(tert-Butyl)benzamido)-8H-indeno [2,1-b] thiophene-3-carboxylic acid] | 12.6 µM | –
17 | CC(C)(C)c1ccc(C(=O)Nc2scc(-c3ccc(C(F)(F)F)cc3)c2C(=O)O)cc1 [Compound 35, 2-(4-(tert-Butyl)benzamido)-4-(4-(trifluoromethyl)phenyl) thiophene-3-carboxylic acid] | > 100 µM | –
18 | O=C(Nc1scc(-c2ccc(Cl)cc2)c1C(=O)O)c1ccc(Cl)cc1Cl [Compound 44, 4-(4-Chlorophenyl)-2-(2,4-dichlorobenzamido)thiophene-3-carboxylic acid] | 1.24 µM | –
19 | Cc1ccc(C(=O)Nc2scc(-c3ccc(Cl)cc3)c2C(=O)O)c2ccccc12 [Compound 46, 4-(4-Chlorophenyl)-2-(4-methyl-1-naphthamido) thiophene-3-carboxylic acid] | 14.5 µM | –
20 | CC(C)(C)c1ccc(C(=O)Nc2scc(-c3ccc(F)cc3)c2C(=O)O)cc1 [Compound 33, 2-(4-(tert-Butyl)benzamido)-4-(4-fluorophenyl) thiophene-3-carboxylic acid] | 9.62 µM | –
21 | CCc1c(C)nc(SCC(=O)Nc2nc(-c3ccc(OC)cc3)cs2)[nH]c1=O [Compound T16Ainh-A01] | – | effect on CHO cell proliferation ([4]; 1 and 3 μmol/L): weak effect
22 | CC(C)(C)c1ccc(C(=O)Nc2scc(-c3ccc(C(C)(C)C)cc3)c2C(=O)O)cc1 [Compound 36, 2-(4-(tert-Butyl)benzamido)-4-(4-(tert-butyl)phenyl) thiophene-3-carboxylic acid] | 3.67 µM | –
23 | CC(C)C[C@H](CN)CC(=O)O [Pregabalin] | – | PTI, pain threshold rate change (%) of 1 h compared to 0 h ([2]; 40 mg/kg i.g.): 60.4%; number of foot lifts, phase 2 ([3]; 40 mg/kg i.g.): 44 foot lifts
24 | CC(C)(C)C1CCc2c(sc(NC(=O)c3ccco3)c2C(=O)O)C1 (stereo not shown) [Compound 1, 6-(tert-Butyl)-2-(furan-2-carboxamido)-4,5,6,7-tetrahydrobenzo[b]thiophene-3-carboxylic acid, reference compound] | – | effect on CHO cell proliferation ([4]; all concentrations tested): inhibited cell proliferation; analgesic effect in phase 2 compared with vehicle ([3]; 80 mg/kg i.g., phase 2): no significant analgesic effect; number of foot lifts, phase 2 ([3]; 80 mg/kg i.g.): 84 foot lifts; 5 h residual compound under different pH (%) pH 1.0 ([5]; pH 1.0, 5 h): 93.8 ± 4.0%; 5 h residual compound under different pH (%) pH 4.0 ([5]; pH 4.0, 5 h): 85.3 ± 8.1%; 5 h residual compound under different pH (%) pH 6.8 ([5]; pH 6.8, 5 h): 94.9 ± 2.9%; 5 h residual compound under different pH (%) pH 7.4 ([5]; pH 7.4, 5 h): 98.7 ± 0.7%; 5 h residual compound under different pH (%) pH 9.0 ([5]; pH 9.0, 5 h): 97.6 ± 1.2%
25 | CCOC(=O)C1=C(COCCN)NC(C)=C(C(=O)OC)C1c1ccccc1Cl (stereo not shown) [Amlodipine, reference compound] | – | maximum relative fluorescence units (RFU) vs initial value (Ca^2+ influx) [6]: remained unchanged
